Source: ChEMBL document CHEMBL4706642, “Discovery of a Potent Dual Inhibitor of Acetylcholinesterase and Butyrylcholinesterase with Antioxidant Activity that Alleviates Alzheimer-like Pathology in Old APP/PS1 Mice” (J Med Chem, 2021)
Active and inactive are the calls of the source. The calls are words filed in the database; no cut-off is given here.

Assays:
Acetylcholinesterase [1] = target: T1, Acetylcholinesterase (Homo sapiens, UniProt P22303); assay: Inhibition of recombinant human AChE using acetylthiocholineiodide as substrate preincubated for 20 mins followed by substrate addition by Ellman's method relative to parent compound
T1 sequence (P22303 whole entry): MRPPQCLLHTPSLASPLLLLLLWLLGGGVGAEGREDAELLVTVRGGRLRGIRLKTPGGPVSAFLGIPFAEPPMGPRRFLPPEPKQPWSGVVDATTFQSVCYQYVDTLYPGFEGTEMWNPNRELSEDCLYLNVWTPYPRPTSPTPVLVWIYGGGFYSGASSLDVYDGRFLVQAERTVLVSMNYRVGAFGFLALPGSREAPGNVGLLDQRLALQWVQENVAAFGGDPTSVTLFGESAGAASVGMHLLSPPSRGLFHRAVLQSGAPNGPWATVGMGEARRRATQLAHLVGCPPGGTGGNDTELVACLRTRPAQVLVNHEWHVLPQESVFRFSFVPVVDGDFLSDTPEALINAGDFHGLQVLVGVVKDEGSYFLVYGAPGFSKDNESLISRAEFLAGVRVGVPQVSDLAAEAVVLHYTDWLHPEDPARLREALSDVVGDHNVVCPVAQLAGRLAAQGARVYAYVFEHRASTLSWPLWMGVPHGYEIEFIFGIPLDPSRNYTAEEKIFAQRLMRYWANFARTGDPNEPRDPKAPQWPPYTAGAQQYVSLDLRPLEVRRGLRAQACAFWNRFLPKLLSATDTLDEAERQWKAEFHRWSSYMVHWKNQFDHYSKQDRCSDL

Cholinesterase = Cholinesterase (Homo sapiens, UniProt P06276); assay: Inhibition of human serum BChE using butyrylthiocholineiodide as substrate preincubated for 20 mins followed by substrate addition by Ellman's method relative to parent compound; format: cell-free
Sequence of Cholinesterase (P06276 whole entry): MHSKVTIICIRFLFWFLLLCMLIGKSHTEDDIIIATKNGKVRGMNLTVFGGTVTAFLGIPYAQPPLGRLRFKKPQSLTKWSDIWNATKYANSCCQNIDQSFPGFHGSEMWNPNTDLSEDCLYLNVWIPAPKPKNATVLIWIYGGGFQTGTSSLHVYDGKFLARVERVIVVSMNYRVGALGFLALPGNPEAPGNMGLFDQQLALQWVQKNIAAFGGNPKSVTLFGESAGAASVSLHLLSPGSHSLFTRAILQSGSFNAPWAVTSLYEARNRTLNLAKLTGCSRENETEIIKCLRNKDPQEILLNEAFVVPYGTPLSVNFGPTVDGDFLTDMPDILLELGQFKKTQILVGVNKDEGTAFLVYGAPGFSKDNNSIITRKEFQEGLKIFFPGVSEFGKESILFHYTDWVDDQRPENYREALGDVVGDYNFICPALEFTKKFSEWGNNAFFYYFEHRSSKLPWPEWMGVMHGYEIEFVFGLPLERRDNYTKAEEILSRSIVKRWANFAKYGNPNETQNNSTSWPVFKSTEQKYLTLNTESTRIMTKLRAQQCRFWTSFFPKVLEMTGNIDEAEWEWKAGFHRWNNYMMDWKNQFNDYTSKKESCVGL

Mus musculus [2] = assay: Cognitive enhancing effect in 11 months old APP/PS1 double mutant-transgenic mouse model assessed as increase in preference index for object at 2 mg/kg, ip administered thrice a week for 4 weeks by novel object recognition test; format: functional, organism-based
Summary of the method: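 Male APP/PS1 mice received 2 mg/kg i.p. in saline (or vehicle), three times per week for 4 weeks. Preference index = time exploring the relocated or novel object divided by total time exploring both objects. Mean ± SEM, n = 7 per group; one-way ANOVA with Bonferroni post hoc.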

Mus musculus [3] = assay: Antialzheimer activity in 11 months old APP/PS1 double mutant-transgenic mouse model assessed as amyloid beta42 levels in hippocampus at 2 mg/kg, ip administered thrice a week for 4 weeks by ELISA (Rvb= 69.0 +/- 4.54 pg/ml); format: functional
Summary of the method: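 Male APP/PS1 mice received 2 mg/kg i.p. in saline (or vehicle), three times weekly for 4 weeks. After the behavioral tests, hippocampus was collected and Aβ40 and Aβ42 were measured with a specific ELISA kit. Mean ± SEM, n = 7 mice per group; one-way ANOVA with Bonferroni post hoc.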

[4] = target: Acetylcholinesterase (Electrophorus electricus) (UniProt O42275); assay: Displacement of propidium iodide from PAS-region of electric eel AChE assessed as decrease in fluorescence intensity by spectrofluorimetric analysis
Sequence of Acetylcholinesterase (Electrophorus electricus) (O42275 24-633 limits assumed): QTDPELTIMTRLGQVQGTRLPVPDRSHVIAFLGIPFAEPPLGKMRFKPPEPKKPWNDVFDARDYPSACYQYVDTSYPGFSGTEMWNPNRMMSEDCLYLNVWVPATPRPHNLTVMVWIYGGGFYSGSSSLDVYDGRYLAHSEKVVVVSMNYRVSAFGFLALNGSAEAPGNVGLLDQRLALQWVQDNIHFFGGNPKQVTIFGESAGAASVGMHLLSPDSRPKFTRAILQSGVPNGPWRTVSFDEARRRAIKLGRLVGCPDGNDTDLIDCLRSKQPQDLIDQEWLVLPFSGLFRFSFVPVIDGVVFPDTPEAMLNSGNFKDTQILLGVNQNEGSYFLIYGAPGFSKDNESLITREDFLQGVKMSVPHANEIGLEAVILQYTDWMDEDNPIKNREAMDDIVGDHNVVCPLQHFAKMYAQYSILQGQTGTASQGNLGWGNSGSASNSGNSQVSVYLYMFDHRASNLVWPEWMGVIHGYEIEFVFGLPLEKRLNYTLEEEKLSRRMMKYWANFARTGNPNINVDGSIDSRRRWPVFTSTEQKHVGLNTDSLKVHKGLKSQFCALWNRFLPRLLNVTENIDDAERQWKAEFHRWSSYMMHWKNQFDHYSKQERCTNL
Summary of the method: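 Back-titration fluorescence assay using electric eel AChE (type VI-S). Inhibitor was added in successive aliquots from a MeOH stock. Emission was read at 602 nm with excitation at 535 nm, after subtracting blanks. […] Three independent experiments.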

Acetylcholinesterase [5] = target: T1, Acetylcholinesterase; assay: Mixed-type inhibition of recombinant human AChE assessed as inhibition constant using acetylthiocholine iodide as substrate by Cornish-Bowden plot analysis
Summary of the method: (§1)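 Kinetics on human recombinant AChE with acetylthiocholine at 0.113–0.566 mM and inhibitor at 0.17–1.36 nM. Lineweaver–Burk plots were fitted by weighted least squares. Ki was taken as the negative x-intercept of a replot of slopes vs [I]. K'i came from a plot of apparent 1/vmax vs [I]. Two independent experiments, each in triplicate.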

Acetylcholinesterase [6] = target: T1, Acetylcholinesterase; assay: Mixed-type inhibition of recombinant human AChE assessed as dissociation constant for protein-substrate-compound complex using acetylthiocholine iodide as substrate by Cornish-Bowden plot analysis; summary of the method: as §1

Compound | fold change (FC) (Acetylcholinesterase [1]) | fold change (FC) (Cholinesterase) | Activity (Mus musculus [2]) | Activity (Mus musculus [3]) [pg/mL] | Activity [4] | Ki (Acetylcholinesterase [5]) [nM] | Ki (Acetylcholinesterase [6]) [nM]
COc1cc(CNC(=O)Cc2cn(CCCCC3=CC4Cc5nc6cc(Cl)ccc6c(N)c5C(C3)C4)nn2)ccc1O (configuration not stated) | 25 | 25 | Active | 62.6 | – | – | –
COc1cc(CNC(=O)CCCCCCNc2c3c(nc4cc(Cl)ccc24)CC2C=C(C)CC3C2)ccc1O (configuration not stated) | – | – | – | – | Dose-dependent effect | 0.68 | 0.94
